IC50 and Ratio data for 9 compounds are collected here from ChEMBL document CHEMBL4665862, “Synthesis and biological activity of C-7, C-9 and C-10 modified taxane analogues from 1-deoxybaccatin VI” (Bioorg Med Chem, 2020).

Assay [1] can be described thus: Cytotoxicity against human drug-resistant A549/T cells assessed as reduction in cell viability incubated for 72 hrs by CCK-8 assay. It is filed as functional, cell-based. The settings on record: A549, 72 h. The essentials: (§1)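 Exponentially growing human tumour cells were exposed for 72 h to compounds formulated in DMSO solution. Cell survival was read by the CCK-8 method, and IC50 values were taken from the dose–response curves.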

Another assay relates to MDA-MB-231. In words: Cytotoxicity against human MDA-MB-231 cells assessed as reduction in cell viability incubated for 72 hrs by CCK-8 assay. The class given is functional, cell-based. The settings on record: MDA-MB-231, 72 h. The essentials:
as §1

For another assay, the system named is A549. Briefly: Cytotoxicity against human A549 cells assessed as reduction in cell viability incubated for 72 hrs by CCK-8 assay. It is filed as functional, cell-based. Conditions: A549, 72 h. The essentials:
as §1

The nature of assay [2]: Potency index, ratio of paclitaxel IC50 to compound IC50 for cytotoxicity against drug-resistant human A549/T cells assessed as reduction in cell viability incubated for 72 hrs by CCK-8 assay. The class given is functional.

Take `CC(=O)O[C@H]1C[C@H]2OC[C@@]2(OC(C)=O)[C@H]2[C@H](OC(=O)c3ccccc3)C3C[C@H](OC(=O)[C@H](O)[C@@H](NC(=O)c4ccccc4F)c4ccccc4)C(C)=C([C@H]4OC(=O)O[C@@H]4[C@]12C)C3(C)C` (some centres undefined): the IC50 in assay [1] was found to be 4900 nM; in the assay with MDA-MB-231 it was 182 nM; with A549, 115 nM.
Take `CC(=O)O[C@H]1C[C@H]2OC[C@@]2(OC(C)=O)[C@H]2[C@H](OC(=O)c3ccccc3)C3C[C@H](OC(=O)[C@H](O)[C@@H](NC(=O)c4ccc(F)c(F)c4)c4ccccc4)C(C)=C([C@H]4OC(=O)O[C@@H]4[C@]12C)C3(C)C` (some centres undefined): the half-maximal inhibitory concentration (IC50) in assay [1] amounted to 2880 nM; with MDA-MB-231, 1950 nM; with A549, 408 nM.
For `CC(=O)O[C@H]1C[C@H]2OC[C@@]2(OC(C)=O)[C@H]2[C@H](OC(=O)c3ccccc3)C3C[C@H](OC(=O)[C@H](O)[C@@H](NC(=O)c4ccc(F)cc4)c4ccccc4)C(C)=C([C@H]4OC(=O)O[C@@H]4[C@]12C)C3(C)C` (some centres undefined), the IC50 in assay [1] amounted to 1030 nM; with MDA-MB-231 it was 209 nM; with A549, 133 nM.
As to `COc1cccc(C(=O)N[C@@H](c2ccccc2)[C@@H](O)C(=O)O[C@H]2CC3[C@@H](OC(=O)c4ccccc4)[C@@H]4[C@]5(OC(C)=O)CO[C@@H]5C[C@H](OC(C)=O)[C@@]4(C)[C@H]4OC(=O)O[C@@H]4C(=C2C)C3(C)C)c1` (some centres undefined), the half-maximal inhibitory concentration (IC50) in assay [1] is 3020 nM; with MDA-MB-231 it was 68 nM; in the assay on A549, 69 nM.
With `CC(=O)O[C@H]1C(=O)[C@@]2(C)[C@H]([C@H](OC(=O)c3ccccc3)[C@]3(O)C[C@H](OC(=O)[C@H](O)[C@@H](NC(=O)c4ccccc4)c4ccccc4)C(C)=C1C3(C)C)[C@]1(OC(C)=O)CO[C@@H]1C[C@@H]2O` [PACLITAXEL], the IC50 was found to be 1580 nM in assay [1], 20 nM with MDA-MB-231 and 13 nM with A549.
On to `CC(=O)O[C@H]1C[C@H]2OC[C@@]2(OC(C)=O)[C@H]2[C@H](OC(=O)c3ccccc3)C3C[C@H](OC(=O)[C@H](O)[C@@H](NC(=O)c4cccc(F)c4)c4ccccc4)C(C)=C([C@H]4OC(=O)O[C@@H]4[C@]12C)C3(C)C` (some centres undefined), for which the IC50 in assay [1] was 2340 nM; in the assay with MDA-MB-231, 183 nM; with A549, 68 nM.
The corresponding values for `CC(=O)O[C@H]1C[C@H]2OC[C@@]2(OC(C)=O)[C@H]2[C@H](OC(=O)c3ccccc3)C3C[C@H](OC(=O)[C@H](O)[C@@H](NC(=O)c4cccc(Br)c4)c4ccccc4)C(C)=C([C@H]4OC(=O)O[C@@H]4[C@]12C)C3(C)C` (some centres undefined) are 2880 nM, 2020 nM and 329 nM.
As for `CC(=O)O[C@H]1C[C@H]2OC[C@@]2(OC(C)=O)[C@H]2[C@H](OC(=O)c3ccccc3)C3C[C@H](OC(=O)[C@H](O)[C@@H](NC(=O)c4ccccc4)c4ccccc4)C(C)=C([C@H]4OC(=O)O[C@@H]4[C@]12C)C3(C)C` (some centres undefined), in assay [2], the Ratio is on record as 7. The concentration for half-maximal inhibition (IC50) turned out to be 229 nM in assay [1], 124 nM with MDA-MB-231 and 22 nM in the assay on A549.
Consider `CC(=O)O[C@H]1C[C@H]2OC[C@@]2(OC(C)=O)[C@H]2[C@H](OC(=O)c3ccccc3)C3C[C@H](OC(=O)[C@H](O)[C@@H](NC(=O)c4ccc(C)cc4)c4ccccc4)C(C)=C([C@H]4OC(=O)O[C@@H]4[C@]12C)C3(C)C` (some centres undefined), for which the Ratio in assay [2] is 7. The IC50 came to 229 nM in assay [1], 119 nM in the assay on MDA-MB-231 and 62 nM with A549.
